From ChEMBL document CHEMBL1127290, “1-(2,5-Dimethoxy-4-(trifluoromethyl)phenyl)-2-aminopropane: a potent serotonin 5-HT2A/2C agonist” (J Med Chem, 1994)
Where “and” joins values, the source holds several entries; their conditions need not be identical. Equal entries are not always repeated.

Key:
Rattus norvegicus [1] = species: Rattus norvegicus; assay: The percentage of rats selecting the drug lever at each dose; type: functional
In short: (§1)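 Rats trained on a two-lever FR50 food-reinforced task to discriminate LSD tartrate (0.08 mg/kg, ip, 30 min pre-session) from saline. Test drugs were given ip in 0.9% saline, 1 mL/kg, 30 min before extinction test sessions ended at 50 presses; failure within 5 min was scored as disruption. Quantal %SDL per dose. ED50 with 95% CI by Litchfield–Wilcoxon log-probit, not calculated if ≥50% disrupted.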

Rattus norvegicus [2] = species: Rattus norvegicus; assay: Effective dose in rat; type: functional; in short: as §1
[3] = molecular target: T1, Serotonin receptor 2a and 2c (5HT2A and 5HT2C) (Rattus norvegicus, UniProt P08909+P14842); assay: Tested for the binding affinity against the site labelled by the 5-hydroxytryptamine 2A receptor - 5-hydroxytryptamine 2C receptor antagonist [3H]- ketanserin; type: protein assay
In short: (§2)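 Rat frontal cortex homogenate in 50 mM Tris HCl pH 7.4 with 0.5 mM EDTA, 0.1% ascorbate, pargyline and 5.7 mM CaCl2; 200–400 μg protein. […] Nonspecific binding defined by 10 μM cinanserin. Triplicate determinations, scintillation counting.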

[4] = molecular target: T1, Serotonin receptor 2a and 2c (5HT2A and 5HT2C); assay: Tested for the binding affinity against the site labelled by the 5-hydroxytryptamine 2A receptor - 5-hydroxytryptamine 2C receptor agonist [125I]- - (+/-)DOI; type: protein assay
In short: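 Rat frontal cortex homogenate, pooled and preincubated twice at 37 °C. Buffer was 50 mM Tris HCl pH 7.4 with 0.5 mM EDTA, 0.1% ascorbate, pargyline and MgCl2; 200–400 μg protein. 0.1 nM [125I]DOI was competed by 8–10 test concentrations, 15 min at 37 °C, then GF/C filtration. Nonspecific binding defined by 10 μM cinanserin. Triplicates, gamma counting.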

[5] = molecular target: T2, 5-hydroxytryptamine receptor 1A (Rattus norvegicus, UniProt P19327); assay: Tested for the binding affinity against the site labelled by the 5-hydroxytryptamine 1A receptor agonist [3H]- 8-OH-DPAT
T2 sequence (P19327 whole entry): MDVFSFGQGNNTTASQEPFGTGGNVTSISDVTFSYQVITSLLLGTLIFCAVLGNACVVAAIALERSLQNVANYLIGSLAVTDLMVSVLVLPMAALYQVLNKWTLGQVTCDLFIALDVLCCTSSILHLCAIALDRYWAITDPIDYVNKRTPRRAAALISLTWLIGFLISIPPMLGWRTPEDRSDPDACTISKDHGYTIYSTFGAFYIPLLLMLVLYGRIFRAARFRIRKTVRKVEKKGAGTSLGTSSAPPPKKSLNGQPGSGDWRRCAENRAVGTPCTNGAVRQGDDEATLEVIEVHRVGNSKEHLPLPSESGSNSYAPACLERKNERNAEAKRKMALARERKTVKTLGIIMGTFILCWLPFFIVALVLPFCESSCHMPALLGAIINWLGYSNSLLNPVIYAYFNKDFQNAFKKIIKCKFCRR
In short: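 [3H]-8-OH-DPAT binding in rat brain homogenate (frontal cortex or hippocampus) in 50 mM Tris HCl pH 7.4 with EDTA, ascorbate and pargyline; 200–400 μg protein. 15 min at 37 °C, then GF/C filtration. Nonspecific binding defined by 10 μM 5-HT. Triplicates, scintillation counting.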

[6] = molecular target: T1, Serotonin receptor 2a and 2c (5HT2A and 5HT2C); assay: Tested for the binding affinity against the site labelled by the 5-hydroxytryptamine 2A receptor - 5-hydroxytryptamine 2C receptor antagonist [3H] ketanserin; type: protein assay; in short: as §2

Compound | SDL (Rattus norvegicus [1]) | ED50 (Rattus norvegicus [2]) [µmol/kg] | Ki [3] [nM] | Ki [4] [nM] | Ki [5] [nM] | Ki [6] [nM]
COc1cc(CC(C)N)c(OC)cc1I (centres undefined) | 80% [middle of 4 runs] | 0.97 | – | – | – | –
COc1cc(CC(C)N)c(OC)cc1Br (centres undefined) [BROLAMFETAMINE] | – | 1.12 | – | – | – | –
COc1cc(C(F)(F)F)c(OC)cc1CC(C)N (centres undefined) | 62.5% and 80% and 100% | – | 33 | 1.5 | 2220 | –
COc1cc(CCN)c(OC)cc1I | – | 1.04 | 80.9 | 1.9 | – | –
COc1cc(C(F)(F)F)c(OC)cc1CCN | – | 0.82 | – | 1.1 | 3420 | 74.5
